Reference: article PMC10784415 (Developmental dynamics : an official publication of the …, 2023)

Tests used:
[1] = system: constitutive FGFR3 signaling; settings: mouse model of achondroplasia; cited from earlier work
[2] = system: Wistar rats; test: MicroCT analysis of craniofacial bones and sutures; type: in vivo, rat
Method in brief: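 Wistar rats received daily oral gavage from PND7 (vehicle acetate buffer pH 4.68/PEG300 50:50, or 0.1 or 1.0 mg/kg) and were examined at PND14 and PND37; 5 per sex per group. MicroCT gave bone volume and mineral density of nasal, premaxilla, maxilla, frontal, parietal and interparietal bones, linear skull measurements from set landmarks, and suture patency on 2D/3D images. Analysis was one-way ANOVA.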

[3] = Body weight at time of sacrifice; type: in vivo, rat; settings: female rats, high dose, PND37, vs vehicle and low dose; non-significant
Method in brief: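 Male and female Wistar rats received a daily oral gavage of vehicle (acetate buffer pH 4.68:PEG300, 50:50 v/v) or test compound at 0.1 or 1.0 mg/kg, starting on PND7. Rats were euthanized on PND14 or PND37, and body weight was recorded at sacrifice.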

[4] = system: Wistar rats; test: MicroCT analysis of dentoalveolar tissues; type: in vivo, rat; settings: for Rats with aberrant crown and root morphology of mandibular third molars: high dose (1.0 mg/kg) from PND7, PND37
Method in brief: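 Daily oral gavage began at PND7 (vehicle, or test compound at 0.1 or 1.0 mg/kg), and formalin-fixed heads (5 per sex per group) were scanned by microCT at PND14 and PND37. PND37 thresholds were enamel 1500 and dentin/bone 650 mg HA/cm³. Alveolar bone included buccal/lingual, interdental and mesial rise regions. Read-outs were second-molar tissue volumes and densities, first-molar root lengths, and third-molar tissue thickness. Analysis was one-way ANOVA, p<0.05.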

[5] = female rats, high dose, vs vehicle
[6] = male rats, high dose, PND37, vs vehicle
[7] = female rats, high dose, PND37, vs vehicle

Interfrontal suture patency ([2]; female rats, high dose, PND37, vs vehicle and low dose): significantly more patent
Decrease of parietal bone volume ([2]; female rats, high dose, vs low dose): 15%
Decrease of frontal bone volume [2, 5]: 12%
Decrease of interparietal bone mineral density [2, 5]: 4%
Decrease of interparietal bone volume [2, 5]: 18%
Decrease of parietal bone volume [2, 5]: 18%
Coronal suture patency ([2]; females and males, low dose and high dose, PND14, vs vehicle): appeared more patent
Interfrontal suture width [2, 6]: significantly more patent
Rats with aberrant crown and root morphology of mandibular third molars ([4]; female rats): 100%
Alveolar bone density ([4]; female rats, high dose, PND14, vs vehicle): decreased alveolar bone density
Pulp density of mandibular second molars ([4]; female rats, high dose, PND37): significant increase
Reduction of mandibular first molar dentin volume ([4]; female rats, high dose, PND37, in comparison to the other groups): 12%
Decrease of first molar lingual root length [4, 7]: 9%
Decrease of first molar mesial root length [4, 7]: 8%
Decrease of mandibular third molar dentin volume [4, 7]: 40%
Decrease of mandibular third molar enamel volume [4, 7]: 64%
Decrease of root dentin volume [4, 7]: 21%
Alterations in dental tissues ([4]; low dose (0.1 mg/kg)): did not detect any alterations
Rats with aberrant crown and root morphology of mandibular third molars ([4]; male rats): 80%
Decrease of mandibular third molar dentin volume [4, 6]: 28%
Decrease of mandibular third molar enamel thickness [4, 6]: 33%
Decrease of mandibular third molar enamel volume [4, 6]: 61%
Decrease of root dentin volume [4, 6]: 16%
Dentin mineral density of second molars [4, 6]: significantly higher
Structure (SMILES): CCN1CCN(c2ccc(Nc3cc(N(C)C(=O)Nc4c(Cl)c(OC)cc(OC)c4Cl)ncn3)cc2)CC1 [infigratinib, 3-(2,6-Dichloro-3,5-dimethoxy-phenyl)-1-{6-[4-(4-ethyl-piperazin-1-yl)-phenylamino]-pyrimidin-4-yl}-1-methyl-urea]
Effect on limb length and calvarial defects [1]: increase limb length and improve calvarial defects
Body weight [3]: trend toward lower body weight
